Source: PubChem BioAssay
The full list was thinned out, with hits kept by preference.
XBP1 UPR activ = activators of adaptive XBP1 UPR arm, primary screen, cell-based, CHO-XBP1 luciferase reporter, luminescence, uHTS | IRE1-XBP1 UPR activation; percent of tunicamycin response, DMSO as zero | activation, % at 20 µM | actives 0.33% (n = 330,000);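 active = versus positive control, 20 µM dose yields 30% or more activation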;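 also: 100% = tunicamycin at 10 µg/mL and 0% = DMSO only wells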
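Material – CHO cell line with stable XBP1 luciferase reporter · Buffer or medium – F12 plus 10% FBS · Compound – single point, 20 µM final compound, 1% DMSO · Schedule – 16-18 h cell attachment at 37 °C, then 6 h compound exposure · Signal – Steady-Glo luminescence read · Benchmarks – high control tunicamycin 10 µg/mL final, low control DMSO vehicle only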
CHOP UPR activ = activators of apoptotic CHOP UPR arm, primary screen, cell-based, CHO-CHOP luciferase reporter, luminescence, uHTS. activation, % at 10 µM. actives 0.34% (n = 330,000). UPR activation; percent of tunicamycin response over DMSO baseline;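 active = at 10 µM dose, activation of 40% or more, normalized to positive control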;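 also: 100% = tunicamycin at 10 µg/mL and 0% = DMSO alone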
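Assay system: CHO-CHOP cells, stable luciferase reporter of PERK-eIF2a-CHOP signalling / Buffer or medium: F12 plus 10% serum / Compound dosing: one dose, 10 µM in 0.5% DMSO / Times: 6 h compound treatment, 37 °C / Technique: luciferase luminescence / Read-out: % reporter activation, DMSO baseline versus tunicamycin full activation / Benchmarks: tunicamycin and DMSO controls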
FXN GAA850 act = FXN promoter activators, primary screen, cell-based, luciferase luminescence, HEK293 lucGAA850; HEK293 lucGAA850 FXN promoter luciferase reporter, 24 h; percent of 10 µM SAHA response; actives 0.56% (n = 360,000); AID 540364, 2011; activation, % at 6 µM;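 active = activation above the average of all compounds screened plus 3 SD, cutoff fixed separately per campaign, cut at about 7.5% in these data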;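 also: 0% = DMSO wells and 100% = 10 µM SAHA wells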
CHOP inhibitor = inhibitors of CHOP promoter induction, primary screen, cell-based, unfolded protein response, luciferase reporter | CHO-K1 CHOP-promoter luciferase, tunicamycin-induced, 15-18 h | inhibition, % at 10 µM | actives 3.8% (n = 220,000) | AID 2732, 2010;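 active = compounds that reduced the stress-induced luciferase reporter signal by more than about 70% of percent inhibition, limit read from the data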;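 also: 0% = tunicamycin plus vehicle and 100% = wells without tunicamycin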
CHOP inh conf = retest of CHOP induction inhibitors, confirmation, cell-based. CHO-CHOP promoter luciferase reporter, tunicamycin-induced, luminescence. actives 45% (n = 2,100). shares compounds with CHOP inhibitor. AID 504437, 2011. inhibition, % at 10 µM;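 active = mean of three repeat readings of reporter signal inhibition above a set limit, cut at about 70% in these data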;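 also: 0% = tunicamycin plus vehicle and 100% = wells lacking tunicamycin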
* hit, by the source's call; . = no result given; ! = a repeat was not active.

SMILES	XBP1 UPR activ	CHOP UPR activ	FXN GAA850 act	CHOP inhibitor	CHOP inh conf
O=C(CSc1nc2ccc(Nc3nc(N4CCOCC4)nc(N4CCOCC4)n3)cc2s1)Nc1ccccc1Cl	3.4	1.8	1.2	.	.
COc1cc(/C=C/c2nc(N)nc(-c3ccccc3O)n2)cc(OC)c1OC	3.8	8.8	-1.5	96.2*	76.5*
CSc1ncnc2c1ncn2CCCNc1ccc(C)c(C)c1	.	.	1.9	.	.
COc1ccc(C2(O)CC3CCC(C2)N3c2nc(C)cc(C)c2C#N)cc1 (configuration not stated)	-0.2	-1.6	0.4	101.2*	35.9
CC(C)(C)c1cc(C(c2cccnc2)N2CCN(CCO)CC2)cc(C(C)(C)C)c1O (configuration not stated)	-9.3	-8.9	-1.4	110.3*	-59.8
COc1ccc(/C=C(\C#N)c2nc3ccc(C)cc3[nH]2)cc1Oc1ccc(C(F)(F)F)cc1[N+](=O)[O-]	14.0	9.3	0.8	101.6*	58.5
Cc1ccc(/C=C2\SC(=S)N(CCCC(=O)Nc3ccccn3)C2=O)cc1	-8.2	-10.9	-12.3	111.1*	113.5*
CC1(C)Cc2c(c(N3CCOCC3)nc3sc4c(NCc5ccco5)nnnc4c23)CS1	8.6	-2.7	6.5	-8.0	.
NC(=O)CC(NC(=O)Cc1ccc(Br)cc1)c1ccc(NCc2cc(F)ccc2F)c([N+](=O)[O-])c1 (configuration not stated)	-0.5	-1.7	0.4	97.0*	6.8
Cc1cccc(/C=N/Nc2ccc3ccccc3n2)c1	-12.6	-7.9	-10.4	96.5*	98.7*
O=C(NC(c1ccc(Cl)cc1)c1ccccn1)C1CCN(CCOc2ccc(Cl)cc2Cl)CC1 (configuration not stated)	.	.	0.1	.	.
O=C(Nc1ccccc1F)c1ccc2sc([C@@H]3O[C@H](CO)[C@H](O)[C@H](O)[C@H]3O)nc2c1	.	.	2.4	.	.
COc1ccc2c(c1)CCC1C2CC[C@@]2(C)C1CC[C@@H]2NCCCCCCN1C(=O)C=CC1=O (some centres not stated)	.	.	.	3.6	.
O=C(NCc1ccccc1)c1cc(-c2ccncc2)nc2ccc(S(=O)(=O)N3CCOCC3)cc12	-0.4	1.0	0.8	102.6*	107.5*
O=C(/C=C/c1cccc([N+](=O)[O-])c1)n1cnc2ccccc21	-4.2	-4.3	5.0	107.3*	116.2*
O=S(=O)(/C(=C/c1ccc(C(F)(F)F)cc1)c1nc2ccccc2[nH]1)c1ccccc1	.	.	-4.9	109.1*	133.6*
CC(C)(C)OC(=O)[C@H](Cc1ccccc1)NC(=O)c1nc[nH]c1C(=O)NCC(=O)OCc1ccccc1	-1.5	-1.2	1.8	.	.
c1ccc(OCCNc2ccn3nc(-c4ccco4)cc3n2)cc1	.	.	1.4	.	.
CS(=O)(=O)c1nc(-c2cccs2)cc(C(F)(F)F)n1	-7.1	-9.6	.	110.9*	120.1*
Nc1ccc(N2CCCCCC2)cc1	2.6	37.7	.	.	127.7*
COc1cccc(-c2cnc(C(O)c3ccc(C)cc3C)[nH]2)c1 (configuration not stated)	.	.	0.9	.	.
COc1ccc(-c2csc(NNC3=NCCCCC3)n2)cc1	0.8	-0.3	.	46.0	.
O=C(/C=C/c1cccnc1)c1ccc(F)c(F)c1	-0.1	1.9	4.3	.	.
CC(C)(C)c1ccc(-c2noc(CCC(N)=O)n2)cc1	-4.6	-8.8	-16.8	100.5*	113.0*
O=C(Cc1cccc2ccccc12)NC(NC(=S)Nc1ccccc1Cl)C(Cl)(Cl)Cl (configuration not stated)	0.0	0.0	-3.2	104.4*	-13.6
SMILES	XBP1 UPR activ	CHOP UPR activ	FXN GAA850 act	CHOP inhibitor	CHOP inh conf
C=C(C)COc1ccc(-c2n[nH]c(C)c2-c2ccc(Br)cc2)c(O)c1	14.0	0.4	-4.5	.	106.2*
Cc1cc(-n2nnc3ccccc32)nc2ccccc12	7.1	5.8	3.3	60.8	.
CN1/C(=C/C=C/c2n(C)c3cc([N+](=O)[O-])c([N+](=O)[O-])cc3[n+]2C)C(C)(C)c2ccccc21	.	.	-3.9	.	.
Cc1ccnc(N2C(=O)c3cccc4c([N+](=O)[O-])ccc(c34)C2=O)c1	-10.2	1.8	-2.2	106.3*	-53.3
CN1C(=O)/C(=C/c2cc(N=Nc3ccccc3)ccc2O)SC1=S	-1.4	-1.0	-0.2	104.4*	104.0*
CNc1ncnc2c1ncn2[C@H]1CN(Cc2ccc(-c3ccccc3)cc2)C[C@@H](CO)O1	.	.	-0.3	.	.
CNC(CC(=O)c1ccc([N+](=O)[O-])cc1)C(Cl)(Cl)Cl (configuration not stated)	.	.	1.7	109.6*	-12.2
O=C(NCCN1CCOCC1)c1cc2sccc2n1Cc1ccc(Cl)cc1	-3.2	-1.1	1.8	6.4	.
N#Cc1ccc(NC(=O)COC(=O)c2cccc(S(=O)(=O)N3CCCC3)c2)cc1	.	.	-1.6	.	.
O=c1cc(-c2c(F)c(F)c(F)c(F)c2F)oc2c(F)c(F)c(F)c(F)c12	-5.0	-9.5	.	108.6*	124.0*
CC(Sc1nc2ccccc2c(=O)n1C)C(=O)Nc1ccc2c(c1)OCCO2 (configuration not stated)	-1.3	3.7	2.2	.	.
CC1(C(=O)Nc2cnc3ccccc3c2)CCN1Cc1ccc(-c2ccccc2)o1 (configuration not stated)	.	.	1.2	.	.
O=C(N=Nc1c(O)[nH]c2ccccc12)c1cccc(S(=O)(=O)N2CCCCC2)c1	14.1	2.8	1.9	96.8*	-26.7
CN(C(=O)COC(=O)COc1ccc2ccccc2c1)c1ccccc1	.	.	-0.2	.	.
C[C@@H]1CCCCO[C@H](CN(C)C(=O)Nc2ccc3c(c2)OCO3)[C@@H](C)CN([C@H](C)CO)C(=O)c2cc(NS(=O)(=O)c3ccc(F)cc3)ccc2O1	.	.	-5.8	.	.
CC1CCCC(NC(=O)COC(=O)/C=C/c2ccc3c(c2)OCO3)C1C (configuration not stated)	-1.4	1.2	0.2	97.9*	96.0*
COc1cccc2cc(/C(=N/O)c3ccc(Br)cc3)oc12	-0.9	0.2	1.3	105.7*	20.5
Cc1ccccc1Oc1cc(-n2ncc(Cl)c(Cl)c2=O)ncn1	.	.	-21.8	108.2*	118.7*
CCOC(=O)C1=C(Cc2ccc(C)cc2)C(=O)c2ccccc2C1=O	22.3	97.5*	.	103.9*	56.6
CN(CCOc1ccc(C[C@H](Nc2ccccc2C(=O)c2ccccc2)C(=O)O)cc1)c1ccccn1	.	.	.	6.8	.
O=[N+]([O-])c1ccc(NC(=S)NCCc2ccc(Cl)cc2)cc1	-8.4	-1.4	-2.6	105.3*	94.0*
CC(OC(=O)c1oc2ccccc2c1COc1ccccc1)C(=O)NC(N)=O (configuration not stated)	2.6	0.8	0.0	31.2	.
C=CCOc1ccc(/C=C2\SC(=Nc3cccnc3)NC2=O)cc1	2.4	0.3	1.0	101.1*	-3.3
CCc1ccc(OCC(=O)NC(NC(=S)Nc2ccc(Cl)cc2)C(Cl)(Cl)Cl)cc1 (configuration not stated)	6.2	20.9	-7.4	101.6*	70.0*
CCOC(=O)c1sc(NC(=O)CSc2nc(C)cc(C)c2C#N)c(C#N)c1C	3.2	0.1	0.8	11.5	.
